Test results as given in ChEMBL document CHEMBL2093137, “WHO-TDR NTD Screening”.
Converted amounts (≈) assume the structure as drawn.

Legend:
[1] = system: Trypanosoma brucei brucei; experiment: WHO-TDR: Human African Trypanosomiasis (HAT); type: functional, organism-based; conditions: Squib-427
Procedure, shortened: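 Following previously published standard procedures, with reference drugs as positive controls, a whole-organism assay was run against bloodstream-form Trypanosoma brucei, Squib 427 strain. The compounds, 10,000 in all, came from a diverse Life Chemicals library filtered for drug-likeness and reactive groups. Reported values are IC50 for antiparasitic potency.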

[2] = WHO-TDR: Cytotoxicity; type: toxicity, cell-based; conditions: human, MRC5 cells
Leishmania infantum = experiment: WHO-TDR: Leishmaniasis; type: functional, organism-based, Mus musculus; conditions: Macrophage
Procedure, shortened: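 IC50 values describe antiparasitic potency in this whole-organism screen. Leishmania infantum MHOM/MA(BE)/67 amastigotes were tested inside murine peritoneal macrophages against a 10,000-compound diverse Life Chemicals library. A reference drug served as positive control.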

Onchocerca ochengi [3] = experiment: (§1) WHO-TDR: Onchocerciasis; type: functional; set-up: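 at 12.5 µM on microfilariae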
Procedure, shortened: (§2)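 Following previously published standard procedures, with reference drugs as positive controls, a diverse Life Chemicals library was tested on whole Onchocerca ochengi or Onchocerca lienalis microfilariae. The library held 10,000 compounds filtered for drug-likeness and reactive groups. Activity is recorded both as percent inhibition and as IC50.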

Schistosoma mansoni = experiment: WHO-TDR: Schistosomiasis; type: functional; set-up: concentration or dose not given beside the values
Procedure, shortened: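 Activity appears as percent inhibition and as IC50. The underlying screen tested a diverse library of 10,000 compounds, supplied by Life Chemicals, on whole larval and/or adult worms of the Puerto Rican strain of Schistosoma mansoni.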

Onchocerca ochengi [4] = experiment: as §1; type: functional; set-up: concentration or dose not given beside the values; procedure, shortened: as §2; remark: listed apart in the source
Trypanosoma cruzi = experiment: WHO-TDR: Chagas disease; type: functional, organism-based, Homo sapiens; conditions: MRC5
Procedure, shortened: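 Intracellular amastigotes of the Trypanosoma cruzi Tulahuen CL2 beta-galactosidase strain, grown in MRC-5SV2 human lung fibroblast host cells, were tested in a whole-organism screen. The compounds came from a 10,000-member diverse Life Chemicals library that had been filtered for drug-likeness and reactive groups. Previously published standard procedures were followed, with a reference drug as positive control, and potency is reported as IC50.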

Plasmodium falciparum K1 = experiment: WHO-TDR: Malaria; type: functional, organism-based, Homo sapiens; conditions: Erythrocyte
Procedure, shortened: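 Life Chemicals supplied the diverse library of 10,000 compounds, which had been filtered for drug-likeness and reactive groups. Each was screened against the K1 strain of Plasmodium falciparum at its intra-erythrocytic stage in human red blood cells, using previously published standard procedures and a reference drug as positive control. The table reports IC50 for antiplasmodial potency.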

IC50 [1]	IC50 (Leishmania infantum)	IC50 (Plasmodium falciparum K1)	Compound	IC50 [2]	% Inhibition (Onchocerca ochengi [3])	% Inhibition (Schistosoma mansoni)	% Inhibition (Onchocerca ochengi [4])	IC50 (Trypanosoma cruzi)
3.99 µg/mL (≈ 8.9 µM)	4.36 µg/mL (≈ 9.71 µM)	> 13.5 µg/mL	CCCc1cc(=O)[nH]c(-n2nc(C)cc2NC(=O)C2CC(=O)N(c3ccc(C)c(C)c3)C2)n1 (stereo unspecified)	4.51 µg/mL (≈ 10 µM)	0%	0%	50%	1.28 µg/mL (≈ 2.86 µM)
> 12.4 µg/mL	> 12.4 µg/mL	> 12.4 µg/mL	O=C(CSc1ncc(-c2ccccc2)[nH]1)Nc1cc(C(F)(F)F)ccc1Cl	> 12.4 µg/mL	0%	0%	100%	> 12.4 µg/mL
0.39 µg/mL (≈ 0.96 µM)	3.94 µg/mL (≈ 9.71 µM)	0.703 µg/mL (≈ 1.73 µM)	CCCc1cc(=O)[nH]c(-n2nc(C)cc2NC(=O)c2ccc(Br)o2)n1	0.441 µg/mL (≈ 1.08 µM)	0%	75%	50%	< 0.122 µg/mL
> 10.7 µg/mL	> 10.7 µg/mL	> 10.7 µg/mL	Cc1cc(C(=O)Nc2nc(-c3ccc4c(c3)OCCO4)cs2)n(C)n1	> 10.7 µg/mL	0%	0%	100%	> 10.7 µg/mL
4.11 µg/mL (≈ 9.71 µM)	> 12.7 µg/mL	> 12.7 µg/mL	Cc1cccc(NC(=O)Cn2cc(S(=O)(=O)c3ccc(F)cc3)c3ccccc32)n1	> 12.7 µg/mL	0%	0%	100%	4.41 µg/mL (≈ 10.4 µM)
4.07 µg/mL (≈ 9.71 µM)	> 12.6 µg/mL	6.43 µg/mL (≈ 15.3 µM)	Cc1cc(=O)n2c(n1)SCC2CC(=O)NCCC(c1ccccc1)c1ccccc1 (stereo unspecified)	> 12.6 µg/mL	0%	0%	100%	> 12.6 µg/mL
0.876 µg/mL (≈ 2.12 µM)	4.01 µg/mL (≈ 9.71 µM)	0.657 µg/mL (≈ 1.59 µM)	Cc1cc(=O)[nH]c(-n2nc(C)cc2NC(=O)C2c3ccccc3Oc3ccccc32)n1	0.504 µg/mL (≈ 1.22 µM)	0%	50%	0%	< 0.124 µg/mL

More lines, now with the values behind:

Compound	IC50 [1]	IC50 (Leishmania infantum)	IC50 (Plasmodium falciparum K1)	IC50 [2]	% Inhibition (Onchocerca ochengi [3])	% Inhibition (Schistosoma mansoni)	% Inhibition (Onchocerca ochengi [4])	IC50 (Trypanosoma cruzi)
C=CCN1C(=O)C(C)(C)COc2ccc(NS(=O)(=O)c3ccc4c(c3)CCCC4)cc21	> 13.2 µg/mL	4.28 µg/mL (≈ 9.71 µM)	> 13.2 µg/mL	> 13.2 µg/mL	0%	0%	100%	11.4 µg/mL (≈ 26 µM)
Cc1ccc(N2CCn3c2nnc(C(=O)NCCC2=CCCCC2)c3=O)cc1	> 11.4 µg/mL	3.69 µg/mL (≈ 9.71 µM)	0.152 µg/mL (≈ 0.4 µM)	> 11.4 µg/mL	0%	0%	0%	> 11.4 µg/mL
CN1CCc2cc(C(CNC(=O)COc3ccc(Cl)cc3Cl)N3CCCC3)ccc21 (stereo unspecified)	0.43 µg/mL (≈ 0.959 µM)	3.38 µg/mL (≈ 7.54 µM)	5.1 µg/mL (≈ 11.4 µM)	11.6 µg/mL (≈ 25.9 µM)	0%	0%	50%	4.36 µg/mL (≈ 9.73 µM)
CN1CCCc2cc(C(CNC(=O)c3ccc4c(c3)OCO4)N3CCOCC3)ccc21 (stereo unspecified)	> 12.7 µg/mL	> 12.7 µg/mL	> 12.7 µg/mL	11.2 µg/mL (≈ 26.3 µM)	0%	0%	100%	4.94 µg/mL (≈ 11.7 µM)
COc1ccc(CCC(=O)NCC(c2ccsc2)N2CCc3ccccc3C2)cc1 (stereo unspecified)	4.13 µg/mL (≈ 9.83 µM)	> 12.6 µg/mL	6.14 µg/mL (≈ 14.6 µM)	> 12.6 µg/mL	0%	0%	100%	4.15 µg/mL (≈ 9.87 µM)
CCN(CC)CCN(C(=O)Cc1ccc2c(c1)OCO2)c1nc2c(C)c(C)ccc2s1	0.452 µg/mL (≈ 1.03 µM)	> 14.3 µg/mL	8.03 µg/mL (≈ 18.3 µM)	> 14.3 µg/mL	0%	0%	0%	9.51 µg/mL (≈ 21.6 µM)
O=C1CC(CNS(=O)(=O)c2ccccc2F)CN1c1ccc(Cl)cc1 (stereo unspecified)	> 11.5 µg/mL	> 11.5 µg/mL	> 11.5 µg/mL	> 11.5 µg/mL	0%	0%	100%	> 11.5 µg/mL
CC1CCCN(S(=O)(=O)c2ccc(C(=O)Nc3nnc(-c4ccno4)o3)cc2)C1 (stereo unspecified)	> 12.5 µg/mL	> 12.5 µg/mL	5.03 µg/mL (≈ 12 µM)	> 12.5 µg/mL	0%	0%	100%	> 12.5 µg/mL
O=C(Cn1c(=O)n(Cc2cccs2)c(=O)c2ncccc21)OCc1ccccc1	> 12.2 µg/mL	> 12.2 µg/mL	> 12.2 µg/mL	> 12.2 µg/mL	0%	0%	100%	> 12.2 µg/mL
COc1ccc(CCNC(=O)Cc2csc(SCc3ccc(C)cc3)n2)cc1OC	> 13.3 µg/mL	> 13.3 µg/mL	> 13.3 µg/mL	> 13.3 µg/mL	0%	0%	100%	4.01 µg/mL (≈ 9.07 µM)
CN1CCN(C(CNC(=O)CCc2ccccc2)c2ccsc2)CC1 (stereo unspecified)	> 10.7 µg/mL	> 10.7 µg/mL	> 10.7 µg/mL	> 10.7 µg/mL	0%	0%	0%	0.498 µg/mL (≈ 1.39 µM)
O=C(Cc1cccc2ccccc12)Nc1onc2c1CCC2	0.253 µg/mL (≈ 0.865 µM)	> 8.77 µg/mL	1.69 µg/mL (≈ 5.79 µM)	2.87 µg/mL (≈ 9.83 µM)	0%	0%	0%	0.498 µg/mL (≈ 1.7 µM)
O=C(NC1CCCC1)c1csc(NC(=O)c2cccs2)n1	> 9.64 µg/mL	> 9.64 µg/mL	> 9.64 µg/mL	> 9.64 µg/mL	0%	0%	100%	> 9.64 µg/mL
CCCOc1nn(CCC)cc1C(=O)N1CCN(c2ccccc2Cl)CC1	3.89 µg/mL (≈ 9.95 µM)	> 11.7 µg/mL	> 11.7 µg/mL	> 11.7 µg/mL	0%	0%	100%	3.06 µg/mL (≈ 7.83 µM)
CCCN1C(=O)C(C)(C)COc2cc(NS(=O)(=O)c3c(C)c(C)cc(C)c3C)ccc21	4.27 µg/mL (≈ 9.6 µM)	> 13.3 µg/mL	> 13.3 µg/mL	> 13.3 µg/mL	0%	0%	100%	3.55 µg/mL (≈ 7.99 µM)
